In ChEMBL document CHEMBL5724801, “EUbOPEN Chemogenomics Library - Multiplex” (2024):
“And” between values parts separate entries of the source, which are not always exact repeats. Identical values can stand only once.

Test system: HEK-293T
Test: Multiplex assay against HEK293T
Assay type: toxicity, cell-based
Details: human
Procedure, shortened: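 Live cells were stained at seeding with Hoechst33342, BioTracker Green Microtubule Cytoskeleton Dye, MitoTracker Red and Annexin V Alexa Fluor 680, then imaged on a CQ1 microscope at 37°C and 5% CO2 after compound addition. CellPathfinder machine-learning gating split cells into Hoechst high-intensity objects or normal cells. Normal cells were split into healthy, pyknosed or fragmented nuclei, and pyknosed cells into mitotic or apoptotic. Tubulin, mitochondrial-mass and membrane-permeability phenotypes are per cents of healthy-nucleus cells.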

[1] = 12 h, 1 µM, compound concentration 1 uM
[2] = 12 h, 10 µM, compound concentration 10 uM
[3] = 24 h, 1 µM, compound concentration 1 uM
[4] = 24 h, 10 µM, compound concentration 10 uM
[5] = 48 h, 1 µM, compound concentration 1 uM
[6] = 48 h, 10 µM, compound concentration 10 uM

In the case of `Cn1cc(C(=O)OCC2CCN(CCNS(C)(=O)=O)CC2)c2ccccc21`, the “Population Apoptotic (%)” value [1] is reported as 39% and 56%, the “Population Fragmented Nuclei (%)” value [1] is reported as 5% and 9% and the “Population Healthy Nuclei (%)” value [1] is reported as 83% and 76%. The “Population Hoechst High Intensity Objects (%)” value [1] was 7% and 8%, the “Population Membrane Permeable-Phenotype (%)” value [1] was 0% and the “Population Mitochondria Different-Phenotype (%)” value [1] was 35% and 62%. The “Population Mitotic Cells (%)” value [1] was 60% and 43%, the “Population Normal (%)” value [1] was 92% and 91% and the “Population Pyknosed Nuclei (%)” value [1] was 10% and 14%. For the same compound, the “Population Tubulin-Different-Phenotype (%)” value [1] was 22% and 28%, the “Total Cell Count” value [1] was 466 and 248 and the “Population Apoptotic (%)” value [2] was 47% and 43%. For the same compound, the “Population Fragmented Nuclei (%)” value [2] was 10%, the “Population Healthy Nuclei (%)” value [2] was 73% and 71% and the “Population Hoechst High Intensity Objects (%)” value [2] was 6% and 10%. The “Population Membrane Permeable-Phenotype (%)” value [2] was 0%, the “Population Mitochondria Different-Phenotype (%)” value [2] was 55% and 73% and the “Population Mitotic Cells (%)” value [2] was 52% and 56%. The “Population Normal (%)” value [2] was 93% and 89%, the “Population Pyknosed Nuclei (%)” value [2] was 15% and 18% and the “Population Tubulin-Different-Phenotype (%)” value [2] was 53% and 47%. The “Total Cell Count” value [2] was 479 and 393, the “Population Apoptotic (%)” value [3] was 29% and 48% and the “Population Fragmented Nuclei (%)” value [3] was 6% and 12%. For the same compound, the “Population Healthy Nuclei (%)” value [3] was 82% and 76%, the “Population Hoechst High Intensity Objects (%)” value [3] was 4% and 5% and the “Population Membrane Permeable-Phenotype (%)” value [3] was 1% and 0%. The “Population Mitochondria Different-Phenotype (%)” value [3] was 21% and 42%, the “Population Mitotic Cells (%)” value [3] was 70% and 51% and the “Population Normal (%)” value [3] was 95% and 94%. The “Population Pyknosed Nuclei (%)” value [3] was 10%, the “Population Tubulin-Different-Phenotype (%)” value [3] was 16% and 17% and the “Total Cell Count” value [3] was 650 and 283. The “Population Apoptotic (%)” value [4] was 35% and 48%, the “Population Fragmented Nuclei (%)” value [4] was 11% and 10% and the “Population Healthy Nuclei (%)” value [4] was 74% and 79%. The “Population Hoechst High Intensity Objects (%)” value [4] was 5% and 6%, the “Population Membrane Permeable-Phenotype (%)” value [4] was 1% and 0% and the “Population Mitochondria Different-Phenotype (%)” value [4] was 43% and 56%. The “Population Mitotic Cells (%)” value [4] was 64% and 51%, the “Population Normal (%)” value [4] was 94% and 93% and the “Population Pyknosed Nuclei (%)” value [4] was 13% and 9%. For the same compound, the “Population Tubulin-Different-Phenotype (%)” value [4] was 50% and 37%, the “Total Cell Count” value [4] was 587 and 491 and the “Population Apoptotic (%)” value [5] was 25% and 44%. For the same compound, the “Population Fragmented Nuclei (%)” value [5] was 12% and 11%, the “Population Healthy Nuclei (%)” value [5] was 78% and 82% and the “Population Hoechst High Intensity Objects (%)” value [5] was 3% and 4%. For the same compound, the “Population Membrane Permeable-Phenotype (%)” value [5] was 1% and 3%, the “Population Mitochondria Different-Phenotype (%)” value [5] was 12% and 23% and the “Population Mitotic Cells (%)” value [5] was 74% and 55%. For the same compound, the “Population Normal (%)” value [5] was 96% and 95%, the “Population Pyknosed Nuclei (%)” value [5] was 8% and 6% and the “Population Tubulin-Different-Phenotype (%)” value [5] was 10% and 11%. For the same compound, the “Total Cell Count” value [5] was 1090 and 490, the “Population Apoptotic (%)” value [6] was 38% and the “Population Fragmented Nuclei (%)” value [6] was 16% and 13%. For the same compound, the “Population Healthy Nuclei (%)” value [6] was 77% and 79%, the “Population Hoechst High Intensity Objects (%)” value [6] was 6% and 4% and the “Population Membrane Permeable-Phenotype (%)” value [6] was 1% and 0%. For the same compound, the “Population Mitochondria Different-Phenotype (%)” value [6] was 31% and 37%, the “Population Mitotic Cells (%)” value [6] was 61% and the “Population Normal (%)” value [6] was 93% and 95%. The “Population Pyknosed Nuclei (%)” value [6] was 6%, the “Population Tubulin-Different-Phenotype (%)” value [6] was 28% and 26% and the “Total Cell Count” value [6] was 883 and 758.
In the case of `C[C@H](NC(=O)CNC(=O)c1cccc(Cl)c1)c1ccccc1`, the “Population Apoptotic (%)” value [1] is reported as 33% and 48%, the “Population Fragmented Nuclei (%)” value [1] is reported as 5% and 6% and the “Population Healthy Nuclei (%)” value [1] is reported as 79% and 84%. The “Population Hoechst High Intensity Objects (%)” value [1] was 8% and 4%, the “Population Membrane Permeable-Phenotype (%)” value [1] was 0% and the “Population Mitochondria Different-Phenotype (%)” value [1] was 39% and 52%. For the same compound, the “Population Mitotic Cells (%)” value [1] was 66% and 51%, the “Population Normal (%)” value [1] was 91% and 95% and the “Population Pyknosed Nuclei (%)” value [1] was 15% and 9%. The “Population Tubulin-Different-Phenotype (%)” value [1] was 29% and 17%, the “Total Cell Count” value [1] was 449 and 384 and the “Population Apoptotic (%)” value [2] was 41% and 58%. For the same compound, the “Population Fragmented Nuclei (%)” value [2] was 6% and 7%, the “Population Healthy Nuclei (%)” value [2] was 76% and 77% and the “Population Hoechst High Intensity Objects (%)” value [2] was 7% and 13%. For the same compound, the “Population Membrane Permeable-Phenotype (%)” value [2] was 0%, the “Population Mitochondria Different-Phenotype (%)” value [2] was 54% and 61% and the “Population Mitotic Cells (%)” value [2] was 58% and 41%. The “Population Normal (%)” value [2] was 92% and 86%, the “Population Pyknosed Nuclei (%)” value [2] was 17% and 15% and the “Population Tubulin-Different-Phenotype (%)” value [2] was 39% and 33%. The “Total Cell Count” value [2] was 362 and 272, the “Population Apoptotic (%)” value [3] was 23% and 45% and the “Population Fragmented Nuclei (%)” value [3] was 9% and 7%. For the same compound, the “Population Healthy Nuclei (%)” value [3] was 80% and 84%, the “Population Hoechst High Intensity Objects (%)” value [3] was 4% and 2% and the “Population Membrane Permeable-Phenotype (%)” value [3] was 1% and 0%. For the same compound, the “Population Mitochondria Different-Phenotype (%)” value [3] was 25% and 32%, the “Population Mitotic Cells (%)” value [3] was 76% and 54% and the “Population Normal (%)” value [3] was 95% and 97%. For the same compound, the “Population Pyknosed Nuclei (%)” value [3] was 10% and 7%, the “Population Tubulin-Different-Phenotype (%)” value [3] was 15% and 9% and the “Total Cell Count” value [3] was 646 and 476. The “Population Apoptotic (%)” value [4] was 43% and 58%, the “Population Fragmented Nuclei (%)” value [4] was 9% and 10% and the “Population Healthy Nuclei (%)” value [4] was 77% and 78%. For the same compound, the “Population Hoechst High Intensity Objects (%)” value [4] was 4% and 9%, the “Population Membrane Permeable-Phenotype (%)” value [4] was 0% and the “Population Mitochondria Different-Phenotype (%)” value [4] was 39% and 49%. The “Population Mitotic Cells (%)” value [4] was 56% and 41%, the “Population Normal (%)” value [4] was 95% and 90% and the “Population Pyknosed Nuclei (%)” value [4] was 12% and 11%. The “Population Tubulin-Different-Phenotype (%)” value [4] was 25% and 19%, the “Total Cell Count” value [4] was 505 and 303 and the “Population Apoptotic (%)” value [5] was 19% and 30%. The “Population Fragmented Nuclei (%)” value [5] was 13%, the “Population Healthy Nuclei (%)” value [5] was 80% and 81% and the “Population Hoechst High Intensity Objects (%)” value [5] was 3% and 2%. The “Population Membrane Permeable-Phenotype (%)” value [5] was 0% and 2%, the “Population Mitochondria Different-Phenotype (%)” value [5] was 15% and 16% and the “Population Mitotic Cells (%)” value [5] was 80% and 70%. The “Population Normal (%)” value [5] was 96% and 97%, the “Population Pyknosed Nuclei (%)” value [5] was 5% and the “Population Tubulin-Different-Phenotype (%)” value [5] was 12% and 6%. The “Total Cell Count” value [5] was 984 and 606, the “Population Apoptotic (%)” value [6] was 44% and 35% and the “Population Fragmented Nuclei (%)” value [6] was 15% and 19%. The “Population Healthy Nuclei (%)” value [6] was 77% and 72%, the “Population Hoechst High Intensity Objects (%)” value [6] was 1% and 2% and the “Population Membrane Permeable-Phenotype (%)” value [6] was 0%. For the same compound, the “Population Mitochondria Different-Phenotype (%)” value [6] was 26% and 28%, the “Population Mitotic Cells (%)” value [6] was 55% and 64% and the “Population Normal (%)” value [6] was 98% and 97%. The “Population Pyknosed Nuclei (%)” value [6] was 7%, the “Population Tubulin-Different-Phenotype (%)” value [6] was 18% and 16% and the “Total Cell Count” value [6] was 735 and 462.
